# Rpn11 inh: Rpn11 (PSMD14) deubiquitinase inhibitors, primary screen, biochemical, fluorescence polarization, uHTS; human 26S proteasome, Ub4-pepOG fluorescence polarization; 20S core pre-blocked with epoxomicin; AID 588493, 2011; inhibition, % at 20 µM; 26S proteasome non-ATPase regulatory subunit 14 (Homo sapiens), O00487; 0.59% of 360,000 active;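 active = inhibition at 20 µM, scaled to each plate's controls, above about 33%, limit read from the data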
# DNMT1 inh: human DNMT1 methyltransferase inhibitors, primary screen, biochemical, molecular beacon, fluorescence, HinP1I cleavage, uHTS. inhibition (reported as % activation of signal), % at 10 µM. 0.83% of 360,000 active; in the data active = inhibition above about 50%
# STEP inh: STEP phosphatase inhibitors, primary screen, biochemical, fluorescence intensity, uHTS; Tyrosine-protein phosphatase non-receptor type 5 (Homo sapiens), P54829; recombinant STEP, OMFP fluorogenic substrate; inhibition, % at 20 µM; 0.25% of 360,000 active; AID 588621, 2011;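 active = inhibition at 20 µM, scaled per plate between control wells, above about 37%, limit read from the data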;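 also: 0% = DMSO with enzyme and substrate and 100% = substrate only without enzyme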
#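 System: STEP phosphatase, cell-free reaction; Buffer or medium: Bis-Tris pH 6.0 buffer with DTT, detergent; Incubation: 20 min at room temperature, dark; Measured by: fluorescence, 480/540 nm.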
# Scp-1 inhibitor: Scp-1 phosphatase inhibitors, primary screen, biochemical, colorimetric, uHTS | Recombinant Scp1, phosphopeptide, malachite green phosphate absorbance | inhibition, % at 20 µM | 0.88% of 340,000 active;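 active = inhibition above about 50% at 20 µM, limit read from the data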;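 also: plate controls were DMSO wells with enzyme for no effect and wells lacking enzyme for full effect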
#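 Test system – truncated SCP-1 phosphatase (76-261aa) · Reagent – Phosphorylated 17-residue peptide substrate · Incubation – 45 min room-temperature reaction, 5 min colour, 30 min stabiliser · Detection – colorimetric phosphate reagent with accelerator and stabiliser, absorbance at 630 nm · Measure – % inhibition at 20 µM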
# SUMO1-SIM PPI: modulators of SUMO1 protein-protein interactions, primary screen, biochemical, uHTS; 0.33% of 360,000 active; inhibition, % at 20 µM; Small ubiquitin-related modifier 1 (Homo sapiens), P63165; SUMO1 binding to a labelled peptide, TR-FRET, 1 h; AID 602429, 2012; in the data active = inhibition above about 37%
# LMPTP inh: LMPTP phosphatase inhibitors, primary screen, biochemical, fluorescence intensity, uHTS | Low molecular weight phosphotyrosine protein phosphatase (Homo sapiens), P24666 | recombinant LMPTP-A, OMFP fluorogenic substrate | inhibition, % at 20 µM | 0.22% of 360,000 active | AID 651560, 2012;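 active = compounds that cut the enzyme signal by at least half of the control window in the single-dose screen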;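 also: plate controls were DMSO wells with enzyme plus substrate for no effect and substrate without enzyme for full effect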
#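 Assay system: LMPTP-A phosphatase enzyme | Input: 0.625 nM enzyme | Also added: Fluorogenic phosphatase substrate OMFP at 400 µM final | Compound dosing: One test concentration per compound, 20 µM, with 3% DMSO overall | Schedule: 50 min enzyme reaction at room temperature, protected from light | Signal: Fluorescence intensity | Benchmarks: no-enzyme and uninhibited controls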
# Rpn11 inh conf: Rpn11 (PSMD14) deubiquitinase inhibitors, confirmation, biochemical, fluorescence polarization, single concentration; shares compounds with Rpn11 inh; purified human 26S proteasome, Ub4-pepOG fluorescence polarization; proteasome pretreated with epoxomicin; inhibition, % at 20 µM; 29% of 1,900 active; AID 602318, 2012
# MMP-2 inh: MMP-2 enzyme inhibition, confirmation, counter-screen for RPN11 inhibitor project, biochemical, fluorescence, single concentration | shares compounds with Rpn11 inh | AID 602330, 2012 | recombinant MMP-2, FRET peptide cleavage fluorescence | inhibition, % at 20 µM | 4% of 1,900 active;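 also: human MMP-2 activated beforehand with APMA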
# Thrombin FP: bovine thrombin protease inhibition, confirmation, counter-screen for Rpn11 inhibitor project, biochemical, fluorescence polarization, single concentration; shares compounds with Rpn11 inh; bovine thrombin cleavage of Ub4-pepOG; inhibition, % at 20 µM; 13% of 1,900 active; AID 602333, 2012;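 active = mean inhibition at least 40% at 20 µM, or signal 3 deviations below plate average, so some actives read negative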;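 also: plate controls were thrombin with DMSO for no effect and buffer wells lacking thrombin for full effect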
# Target sequence (P00735 whole entry, looked up): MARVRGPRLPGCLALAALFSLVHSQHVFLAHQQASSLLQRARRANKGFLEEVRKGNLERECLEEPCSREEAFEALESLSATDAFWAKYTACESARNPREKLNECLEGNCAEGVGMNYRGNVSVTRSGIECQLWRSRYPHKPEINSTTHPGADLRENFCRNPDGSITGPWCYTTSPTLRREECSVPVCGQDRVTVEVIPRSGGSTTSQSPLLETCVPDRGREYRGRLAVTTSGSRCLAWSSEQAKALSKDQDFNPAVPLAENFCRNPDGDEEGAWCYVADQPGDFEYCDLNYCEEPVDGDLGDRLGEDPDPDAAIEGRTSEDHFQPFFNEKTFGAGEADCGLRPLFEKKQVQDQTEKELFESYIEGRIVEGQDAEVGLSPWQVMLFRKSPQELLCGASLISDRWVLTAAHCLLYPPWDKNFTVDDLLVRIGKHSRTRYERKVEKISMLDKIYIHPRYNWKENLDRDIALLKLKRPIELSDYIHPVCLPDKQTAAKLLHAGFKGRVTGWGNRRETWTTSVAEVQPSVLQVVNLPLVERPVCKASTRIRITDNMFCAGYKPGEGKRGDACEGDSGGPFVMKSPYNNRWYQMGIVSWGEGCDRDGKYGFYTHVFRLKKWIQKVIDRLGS
# Active calls of the source: *; x = not tested or not shown. Rows were chosen to be rich in hits. Some 2.3% of all compounds tested hit in one or more screens of this group. Rule as the data show it, unless noted: active = inhibition above about 40%; inactive = the rest.
SMILES,Rpn11 inh,DNMT1 inh,STEP inh,Scp-1 inhibitor,SUMO1-SIM PPI,LMPTP inh,Rpn11 inh conf,MMP-2 inh,Thrombin FP
COC(=O)c1ccc(Oc2nc(C(N)=O)cc(-c3ccccc3)n2)cc1,68.0*,1.3,-0.5,-5.2,-1.0,1.6,34.8,1.2,-6.3
COC1=C/C(=C/c2c(N)n3nc(CC(=O)N4CCCC4)sc3nc2=O)C=CC1=O,70.1*,0.8,-3.0,-1.7,-22.2,1.4,27.6,-14.8,36.3
O=C1CSC(c2cccc(F)c2)N1c1ccccc1 (stereo unspecified),6.3,2.1,-1.4,-11.0,13.6,-0.9,x,x,x
O=C(NC(=S)Nc1ccc2oc(=O)ccc2c1)c1cc2ccccc2o1,42.5*,-0.1,3.7,-7.3,74.6*,7.7,0.9,23.7,3.0
CSc1sc(-c2nnc(SCC(=O)Nc3ccc(Cl)cc3)n2C)c2c1C=CCC2,40.4*,-3.6,-2.4,0.9,-16.4,0.2,1.7,-16.2,4.4
CC(C)N(C(=O)C[n+]1ccc(/C=N/O)cc1)C(C)C,43.6*,-0.7,-0.7,1.2,-10.4,-1.2,-13.6,-19.6,-25.6
CC(C)(C)OC(=O)[C@H](Cc1ccccc1)NC(=O)c1ncn2c1c(=O)[nH]c1ccc(Br)cc12,83.0*,47.8,1.5,x,-27.7,73.0*,-5.3,-32.9,-14.5
COc1cccc(-c2csc(N3CCN(C(=S)Nc4cccc(Cl)c4)CC3)n2)c1,35.4*,-6.7,2.0,10.8,-6.6,1.9,18.0,38.9,10.3
NS(=O)(=O)c1ccc(N/N=C/c2cn(-c3ccccc3)nc2-c2cccs2)cc1,0.2,-26.1,-0.7,-13.3,1.1,0.7,x,x,x
CC(C)(C)c1ccc2c(c1)OC(C(=O)N/N=C\c1ccncc1)CO2 (stereo unspecified),8.4,-0.9,-0.4,-0.7,-7.4,0.4,x,x,x
CN(C)c1ccc(C(CNC(=O)c2ccc(-c3ccccc3)cc2)N2CCOCC2)cc1 (stereo unspecified),-4.7,-1.6,2.9,x,-1.3,0.3,x,x,x
COc1ccc(Br)cc1/C=N/n1c(-c2ccccc2)n[nH]c1=S,3.4,4.3,0.4,-2.2,3.5,-1.6,x,x,x
C[C@@H]1NC(=O)c2cc([N+](=O)[O-])cc(I)c2OCC[C@@H](C(N)=O)NC(=O)[C@H](CCCCN)NC1=O,-4.7,3.9,2.2,-8.1,-20.7,-2.4,x,x,x
COc1ccc2oc(=N)c(C(=O)Nc3ccccc3Cl)cc2c1,-0.3,21.7,1.3,-2.0,6.1,1.6,x,x,x
O=C(Cc1cccc(NC(=O)C2CCN(C(=O)CCc3ccccc3)CC2)c1)Nc1cccc(C(=O)N2CCCCC2)c1,-1.5,-1.8,-0.2,0.8,2.2,0.2,x,x,x
CCOC(=O)C1CCCN(C2=NC(=O)/C(=C/c3ccc(O)c(OC)c3)S2)C1 (stereo unspecified),76.4*,5.1,-1.0,-10.0,-25.3,0.7,43.0*,-30.0,26.3
NNC(=O)COc1ccc(F)cc1,46.1*,-1.8,-0.2,-9.6,-2.4,-1.3,0.6,-24.9,0.1
CC(=O)Nc1cccc(C(=O)OCC(=O)N(c2ccccc2)C2CCS(=O)(=O)C2)c1 (stereo unspecified),0.1,3.8,-1.5,1.3,-0.5,-0.2,x,x,x

# Assay outcomes as filed in PubChem.
